The text below walks through data of ChEMBL document CHEMBL1146370 (Bioorg Med Chem, 2007).

Data set [1] addresses Vasopressin V1a receptor (Homo sapiens, UniProt P37288). Description: Binding affinity for human cloned vasopressin V1a receptor expressed in CHO cells. In kind it is cell-based. In a few lines:
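Whole-cell competition binding on CHO cells stably expressing human V1a, grown in alpha-MEM with 10% FBS and 250 ug/ml G418. Cells were plated at least 2 days ahead and incubated 30 min at 37 °C in HEPES/BSA/DMEM buffer (pH 7.0) with 1 nM [3H]AVP and 5 test concentrations (usually 0.1–1000 nM), in triplicate. Nonspecific binding was set with 100 nM AVP. Bound radioactivity was SDS-lysed and scintillation-counted. Curve-fit IC50 was converted to Ki with a 0.61 factor.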

Data set [2] is described as follows: Cmax in Sprague-Dawley rat brain at 20 mg/kg, po. In kind it is ADME, organism-based. Details: dose 20 mg/kg, route oral. In a few lines:
(§1)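 Sprague-Dawley rats were gavaged with 20 mg/kg in 23% hydroxypropyl-beta-cyclodextrin with 0.68% lactic acid; the screen co-dosed three compounds per animal. Blood was taken by cardiac puncture under CO2 anesthesia into sodium heparin at 0.25, 0.5, 1, 2, 4, 8, 12 and 24 h, from 3 rats per time point. Plasma was separated within 1 h. Plasma and brain levels were measured by LC/MS.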

Data set [3] is described as follows: Cmax in Sprague-Dawley rat plasma at 20 mg/kg, po. The format is ADME, organism-based. More on the design: dose 20 mg/kg, route oral. In a few lines: as §1
Data set [4] in a line: Tmax in Sprague-Dawley rat plasma at 20 mg/kg, po. Details: dose 20 mg/kg, route oral. In kind it is ADME, organism-based. The procedure, abridged:
as §1

Data set [5] is described as follows: Half life in Sprague-Dawley rat plasma at 20 mg/kg, po. In kind it is ADME, organism-based. More on the design: dose 20 mg/kg, route oral. The procedure, abridged:
as §1

Data set [6] in a line: Half life in Sprague-Dawley rat brain at 20 mg/kg, po. In kind it is ADME, organism-based. Details: dose 20 mg/kg, route oral. The procedure, abridged:
as §1

Data set [7] is described as follows: Drug level in dog brain at 10 mg/kg, po after 4 hrs. In kind it is ADME, organism-based, Canis lupus familiaris. Details: dose 10 mg/kg, route oral. The following applies: read-out: Drug uptake. The procedure, abridged:
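A single dog received an oral dose of 10 mg/kg in 10% DMSO/90% PEG300. Brain regions (cortex, brain stem, cerebellum, hypothalamus, hippocampus) and blood were frozen and stored at −70 °C. Samples were homogenized in pH 9.4 buffer, extracted with ethyl acetate with an extraction reference added, reconstituted in acetonitrile, and quantified by ESI LC/MS/MS against spiked control brain standards.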

Sequence of Vasopressin V1a receptor (P37288 whole entry): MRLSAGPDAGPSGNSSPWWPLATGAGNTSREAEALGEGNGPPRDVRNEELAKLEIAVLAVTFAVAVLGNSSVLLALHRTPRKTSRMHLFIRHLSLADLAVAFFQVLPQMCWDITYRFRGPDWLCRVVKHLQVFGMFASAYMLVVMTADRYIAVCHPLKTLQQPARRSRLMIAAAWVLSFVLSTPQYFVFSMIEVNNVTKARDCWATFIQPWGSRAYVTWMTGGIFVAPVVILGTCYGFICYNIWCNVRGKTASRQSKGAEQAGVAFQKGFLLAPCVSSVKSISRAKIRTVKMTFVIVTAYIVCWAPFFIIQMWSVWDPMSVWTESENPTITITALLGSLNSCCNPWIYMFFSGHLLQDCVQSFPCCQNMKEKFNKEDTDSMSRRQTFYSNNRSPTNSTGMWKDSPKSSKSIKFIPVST

In turn, `O=C(NCc1cccc(C(F)(F)F)c1)[C@H](CC(=O)N1CCN(C2CCCCC2)CC1)N1C(=O)[C@@H](N2C(=O)OC[C@@H]2c2ccccc2)[C@H]1/C=C/c1ccccc1` displayed a Ki in data set [1] of 30 nM. With `O=C(NCc1ccc(F)c(C(F)(F)F)c1)[C@H](CCC(=O)N1CCN(C2CCCCC2)CC1)N1C(=O)[C@@H](N2C(=O)OC[C@@H]2c2ccccc2)[C@H]1/C=C/c1ccccc1`, the Ki in data set [1] is under 30 nM.

Consider `O=C(NCc1cccc(C(F)(F)F)c1)[C@H](CC(=O)N1CCN(C2CCCC2)CC1)N1C(=O)[C@@H](N2C(=O)OC[C@@H]2c2ccccc2)[C@H]1/C=C/c1ccccc1`, for which the Ki in data set [1] is under 60 nM.

`O=C(NCc1cccc(C(F)(F)F)c1)[C@H](CC(=O)N1CCC(CCN2CCCCC2)CC1)N1C(=O)[C@@H](N2C(=O)OC[C@@H]2c2ccccc2)[C@H]1/C=C/c1ccccc1` came in with a Ki in data set [1] of 23 nM. `O=C(NCc1cccc(C(F)(F)F)c1)[C@H](CC(=O)N1CCN(CCN2CCCC2)CC1)N1C(=O)[C@@H](N2C(=O)OC[C@@H]2c2ccccc2)[C@H]1/C=C/c1ccccc1` displayed a Ki in data set [1] of under 60 nM. The molecule `CC(C)(C)C(=O)C(C(=O)OCc1ccccc1)N1C(=O)[C@@H](N2C(=O)OC[C@@H]2c2ccccc2)[C@H]1CCc1ccccc1` (stereo not given in full) returned an IC50 in data set [1] of over 500 nM. Regarding `O=C(NCc1cccc(C(F)(F)F)c1)[C@@H](CCC(=O)N1CCN(CC2CCCCC2)CC1)N1C(=O)[C@@H](N2C(=O)OC[C@@H]2c2ccccc2)[C@H]1/C=C/c1ccccc1`, the Ki in data set [1] is over 12 nM. The molecule `O=C(NCc1cccc(C(F)(F)F)c1)[C@H](CCC(=O)N1CCN(C2CCCCC2)CC1)N1C(=O)[C@@H](N2C(=O)OC[C@@H]2c2ccccc2)[C@H]1/C=C/c1ccccc1` displayed a Ki in data set [1] of 0.27 nM. As for `CC1(C(C(=O)OCc2ccccc2)N2C(=O)C(C)(C)[C@H]2/C=C/c2ccccc2)OCCO1` (stereo not given in full), the IC50 in data set [1] was over 20000 nM.

On to `CC1(C(C(=O)O)N2C(=O)[C@@H](N3C(=O)OC[C@@H]3c3ccccc3)[C@H]2/C=C/c2ccccc2)OCCO1` (stereo not given in full), for which the IC50 in data set [1] is over 5000 nM.

For `CC(C)C[C@@H](C(=O)NCc1ccc(Cl)cc1)N1C(=O)[C@@H](N2C(=O)OC[C@@H]2c2ccccc2)[C@H]1/C=C/c1ccccc1`, in data set [1], the IC50 is 262 nM. Take `CC(C)(C)C(=O)[C@@H](C(=O)N1CCC(CCN2CCCCC2)CC1)N1C(=O)[C@@H](N2C(=O)OCC2c2ccccc2)C1/C=C/c1ccccc1` (single isomer, unassigned): in data set [1], the IC50 was 85 nM. `C[C@@H](NC(=O)[C@H](CC(=O)N1CCC(CCN2CCCCC2)CC1)N1C(=O)[C@@H](N2C(=O)OC[C@@H]2c2ccccc2)[C@H]1/C=C/c1ccccc1)c1ccccc1` gave a Ki in data set [1] of 179 nM. This lies in the sub-micromolar range. As for `C[C@@H](NC(=O)[C@H](CC(=O)N1CCC(N2CCCCC2)CC1)N1C(=O)[C@@H](N2C(=O)OC[C@@H]2c2ccccc2)[C@H]1/C=C/c1ccccc1)c1cccc(C(F)(F)F)c1`, in data set [1], the Ki is over 6 nM.

As for `C[C@H](NC(=O)[C@H](CC(=O)N1CCC(CCN2CCCCC2)CC1)N1C(=O)[C@@H](N2C(=O)OC[C@@H]2c2ccccc2)[C@H]1/C=C/c1ccccc1)c1ccccc1`, the Ki in data set [1] came to 8.7 nM.

On to `CC(C)C[C@@H](C(=O)NCc1ccccc1)N1C(=O)[C@@H](N2C(=O)OC[C@@H]2c2ccccc2)[C@H]1/C=C/c1ccccc1`, for which the half-maximal inhibitory concentration (IC50) in data set [1] stood at 128 nM. That is a sub-micromolar value. Regarding `CC(C)C[C@@H](C(=O)NCc1ccccc1Cl)N1C(=O)[C@@H](N2C(=O)OC[C@@H]2c2ccccc2)[C@H]1/C=C/c1ccccc1`, in data set [1], the IC50 worked out at 1000 nM. In data set [1], `CN(C)CCCNC(=O)[C@H](CC(=O)NCc1cccc(C(F)(F)F)c1)N1C(=O)[C@@H](N2C(=O)OC[C@@H]2c2ccccc2)[C@H]1/C=C/c1ccccc1` gave a Ki of over 600 nM. In data set [1], `CC1(C(C(=O)OCc2ccccc2)N2C(=O)C(NC(=O)Nc3ccccc3)[C@H]2/C=C/c2ccccc2)OCCO1` (stereo not given in full) returned an IC50 of over 5000 nM. `O=C(NCc1cccc(C(F)(F)F)c1)[C@@H](CC(=O)N1CCN(N2CCCC2)CC1)N1C(=O)[C@@H](N2C(=O)OC[C@@H]2c2ccccc2)[C@H]1/C=C/c1ccccc1`: the affinity in data set [1] corresponds to a Ki of 27.5 nM.

`CC(C)(C)C(=O)C(C(=O)OCc1ccccc1)N1C(=O)[C@@H](N2C(=O)OC[C@@H]2c2ccccc2)[C@H]1C=O` (stereo not given in full) had an IC50 in data set [1] of over 20000 nM. Consider `O=C(CC[C@@H](C(=O)NCc1cccc(C(F)(F)F)c1)N1C(=O)[C@@H](N2C(=O)OC[C@@H]2c2ccccc2)[C@H]1/C=C/c1ccccc1)NCCN1CCCCC1`, for which the Ki in data set [1] turned out to be 9 nM. `CCCN1CCN(C(=O)CC[C@@H](C(=O)NCc2cccc(C(F)(F)F)c2)N2C(=O)[C@@H](N3C(=O)OC[C@@H]3c3ccccc3)[C@H]2/C=C/c2ccccc2)CC1`: in data set [1], the Ki came to 1.19 nM. Consider `CC1(C(C(=O)OCc2ccccc2)N2C(=O)C(N)[C@H]2/C=C/c2ccccc2)OCCO1` (stereo not given in full), for which the IC50 in data set [1] was over 20000 nM. Still for that read-out and setting: under `O=C(OCc1ccccc1)C(C(=O)c1ccccc1)N1C(=O)[C@@H](N2C(=O)OC[C@@H]2c2ccccc2)[C@H]1/C=C/c1ccccc1` (stereo not given in full) stands 100 nM. For the molecule `CN(Cc1cccc(C(F)(F)F)c1)C(=O)[C@@H](CC(=O)N1CCC(N2CCCCC2)CC1)N1C(=O)[C@@H](N2C(=O)OC[C@@H]2c2ccccc2)[C@H]1/C=C/c1ccccc1`, the results for the Cmax in data set [2] and in data set [3] were 48 ng/mL and 160 ng/mL, respectively. For the same molecule, the Tmax in data set [4] came to 4 h. For the same molecule, the half-life in data set [5] was 4 h; in data set [6], 6 h.

`O=C(NCc1cccc(C(F)(F)F)c1)[C@@H](CC(=O)N1CCC(N2CCCCC2)CC1)N1C(=O)[C@@H](N2C(=O)OC[C@@H]2c2ccccc2)[C@H]1/C=C/c1ccccc1` displayed a Cmax in data set [3] of 50 ng/mL. `C[C@@H](NC(=O)[C@@H](CC(=O)N1CCC(N2CCCCC2)CC1)N1C(=O)[C@@H](N2C(=O)OC[C@@H]2c2ccccc2)[C@H]1/C=C/c1ccccc1)c1cccc(C(F)(F)F)c1` [SRX246] showed a Ki in data set [1] of 1.27 nM. In turn, `O=C(NCc1cccc(C(F)(F)F)c1)[C@H](CCC(=O)N1CCC(CN2CCCCC2)CC1)N1C(=O)[C@@H](N2C(=O)OC[C@@H]2c2ccccc2)[C@H]1/C=C/c1ccccc1` yielded a Ki in data set [1] of 1.95 nM.

As for `O=C(NCc1cccc(C(F)(F)F)c1)[C@@H](CCC(=O)N1CCC(N2CCCCC2)CC1)N1C(=O)[C@@H](N2C(=O)OC[C@@H]2c2ccccc2)[C@H]1/C=C/c1ccccc1`, in data set [1], the affinity corresponds to a Ki of 30 nM. Molecule `CC(C)C[C@@H](C(=O)N1CCC(N2CCCCC2)CC1)N1C(=O)[C@@H](N2C(=O)OC[C@@H]2c2ccccc2)[C@H]1/C=C/c1ccccc1` registered an IC50 in data set [1] of 54 nM.

As for `CC1(C(C(=O)OCc2ccccc2)N2C(=O)[C@@H](N3C(=O)OC[C@@H]3c3ccccc3)[C@H]2/C=C/c2ccccc2)OCCO1` (stereo not given in full), the IC50 in data set [1] amounted to 45 nM. Take `CN(C)CCNC(=O)[C@H](CC(=O)NCc1cccc(C(F)(F)F)c1)N1C(=O)[C@@H](N2C(=O)OC[C@@H]2c2ccccc2)[C@H]1/C=C/c1ccccc1`: the Ki in data set [1] is over 600 nM. `O=C(CN1C(=O)[C@@H](N2C(=O)OC[C@@H]2c2ccccc2)[C@H]1/C=C/c1ccccc1)OCc1ccccc1` registered an IC50 in data set [1] of 400 nM. On the same count and under the same terms, under `CC(C)(C)C(=O)C(C(=O)OCc1ccccc1)N1C(=O)[C@@H](N2C(=O)OC[C@@H]2c2ccccc2)[C@H]1/C=C/c1ccco1` (stereo not given in full) stands 2 nM.

`C[C@@H](NC(=O)[C@@H](CC(=O)N1CCC(N2CCCCC2)CC1)N1C(=O)[C@@H](N2C(=O)OC[C@@H]2c2ccccc2)[C@H]1/C=C/c1ccccc1)c1ccccc1`: the values for the Cmax in data set [2] and in data set [3] were 20 ng/mL and 100 ng/mL, respectively. The Tmax in data set [4] is 4 h. Further, the half-life in data set [5] was 2.5 h; in data set [6] it was 6 h.

`CC1(C(C(=O)OCC[Si](C)(C)C)N2C(=O)[C@@H](N3C(=O)OC[C@@H]3c3ccccc3)[C@H]2/C=C/c2ccccc2)OCCO1` (stereo not given in full) returned an IC50 in data set [1] of 405 nM. This lies in the sub-micromolar range. For `CC(C)C[C@@H](C(=O)N1CCC(CCN2CCCCC2)CC1)N1C(=O)[C@@H](N2C(=O)OC[C@@H]2c2ccccc2)[C@H]1/C=C/c1ccccc1`, the concentration at 4 h in data set [7] stood at 100 nM. With `CC(=O)NC1C(=O)N(C(C(=O)OCc2ccccc2)C2(C)OCCO2)[C@@H]1/C=C/c1ccccc1` (stereo not given in full), the IC50 in data set [1] is over 20000 nM. `O=C(C[C@@H](C(=O)N1CCN(CCc2ccccc2)CC1)N1C(=O)[C@@H](N2C(=O)OC[C@@H]2c2ccccc2)[C@H]1/C=C/c1ccccc1)NCc1cccc(C(F)(F)F)c1`: the Ki in data set [1] turned out to be 6100 nM. In data set [1], `CC1(C(C(=O)OCc2ccccc2)N2C(=O)[C@@H](N3C(=O)c4ccccc4C3=O)[C@H]2/C=C/c2ccccc2)OCCO1` (stereo not given in full) gave an IC50 of 61000 nM. As to `O=C(NCc1cccc(C(F)(F)F)c1)[C@H](CCC(=O)N1CCN(CCc2ccccc2)CC1)N1C(=O)[C@@H](N2C(=O)OC[C@@H]2c2ccccc2)[C@H]1/C=C/c1ccccc1`, the affinity in data set [1] corresponds to a Ki of 1.17 nM.

Usually Ki stands for a dissociation constant, usually derived from enzyme kinetics or from competition with a known ligand. A higher Ki goes with a looser hold on the target. In general, IC50 refers to the midpoint of a concentration-inhibition curve. Higher therefore signals lower potency. What is called Cmax is the maximum level reached in the sampled fluid or tissue. As usually defined, the Tmax is the time from dosing to the highest level. One may read the half-life as the time in which the quantity being followed falls by half. The low end stands for fast loss, the high end for slow loss.
